A selection: hits, their analogues and other compounds. The true share with any hit is near 4.1%.
Cl transport mod: modulators of human KCC2 chloride dependent transport. Q9H2X9. KCC2 cells, thallium flux FluoZin-2 fluorescence. actives 2.2% (n = 190,000). B-score of Tl+ flux slope (higher = more flux/activation; lower = inhibition) at 10 µM. AID 1456;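 active = thallium flux slope and its plate-corrected score both differing from the plate sample mean at a set confidence after two filtering rounds, in either direction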;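 also: slope of fluorescence scaled to starting intensity during 10 to 20 s after thallium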
hERG rescue: hERG (human) protection from proarrhythmic block | Q12809 | actives 0.51% (n = 310,000) | CHO-hERG, FluxOR thallium flux, dofetilide IC70 present | activation (rescue from dofetilide block), less the hit threshold, % at 10 µM | AID 1511;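 active = activation above the mean of controls blocked by dofetilide plus 5 SD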;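 also: thallium influx through hERG after potassium depolarization seen as dye fluorescence rise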
KCNK3 inh: human KCNK3 channel inhibition, primary screen | O14649 | CHO-KCNK3 thallium flux, FluxOR fluorescence; hits give low values | B-score at 10 µM | actives 0.84% (n = 340,000) | AID 602410;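 active = B-score under library mean minus 4 SD, starting fluorescence ratio at most library mean plus 5 SD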;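 also: more negative B-score means stronger inhibition of thallium flux through KCNK3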
Target sequence (O14649 whole entry, looked up): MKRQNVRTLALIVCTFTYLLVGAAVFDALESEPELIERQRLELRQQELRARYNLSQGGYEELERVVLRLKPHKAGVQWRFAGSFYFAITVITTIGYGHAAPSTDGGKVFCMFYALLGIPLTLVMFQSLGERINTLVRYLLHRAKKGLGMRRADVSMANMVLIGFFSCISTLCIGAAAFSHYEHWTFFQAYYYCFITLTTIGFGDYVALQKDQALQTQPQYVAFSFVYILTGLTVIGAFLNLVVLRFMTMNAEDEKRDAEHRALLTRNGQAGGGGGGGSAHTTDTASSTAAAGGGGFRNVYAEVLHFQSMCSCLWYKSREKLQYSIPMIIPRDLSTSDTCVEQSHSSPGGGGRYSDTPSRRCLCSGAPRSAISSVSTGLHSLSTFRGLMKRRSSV
KCNK9 inh: blocks the human KCNK9 two-pore domain potassium channel; Q9NPC2; HEK293 KCNK9, FluxOR thallium flux fluorescence; hits give low values; B-score at 10 µM; actives 1.2% (n = 310,000);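 active = ratio B-score over 3 SD below the library mean, with starting fluorescence within 5 SD of its mean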;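 also: negative B-score means less thallium flux so channel inhibition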
Target sequence (Q9NPC2 whole entry, looked up, the tested form may be a part): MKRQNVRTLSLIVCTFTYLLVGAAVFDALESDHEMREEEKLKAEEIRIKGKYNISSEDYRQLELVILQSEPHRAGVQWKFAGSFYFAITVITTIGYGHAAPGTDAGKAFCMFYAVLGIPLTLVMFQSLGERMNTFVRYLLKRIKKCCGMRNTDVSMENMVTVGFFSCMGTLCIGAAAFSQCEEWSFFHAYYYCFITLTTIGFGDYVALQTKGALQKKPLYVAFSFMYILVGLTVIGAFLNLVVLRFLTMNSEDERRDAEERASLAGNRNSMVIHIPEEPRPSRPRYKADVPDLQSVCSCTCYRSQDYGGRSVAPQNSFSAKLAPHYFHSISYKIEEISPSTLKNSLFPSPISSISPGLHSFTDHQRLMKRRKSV
KCNQ1 inh: blocks the human KCNQ1 potassium channel | CHO-K1 KCNQ1, FluxOR thallium flux fluorescence; hits give high values | P51787 | B-score at 10 µM | AID 2642 | actives 1.3% (n = 310,000);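 active = compounds whose thallium flux B-score, printed positive for inhibition, exceeds three library SD while starting fluorescence stays within three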;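 also: channel opened by potassium depolarization with thallium stimulus after 20 min compound exposure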
KCNQ1 pot: potentiates or activates the human KCNQ1 potassium channel; actives 0.35% (n = 310,000); P51787; CHO-K1 KCNQ1, thallium flux FluxOR fluorescence; hits give high values; AID 2648; B-score at 10 µM;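 active = fluorescence ratio B-score, a plate-corrected score, at least three library SD, with initial intensity B-score within 5 SD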
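Schedule – 37 °C overnight plating, 90-min dark dye load, 20-min compound pretreatment · System – stable KCNQ1 CHO-K1 line · Probe or stimulus – thallium- and potassium-containing depolarizing buffer · Measured by – kinetic FluxOR fluorescence, 10 s baseline plus 110 s post-stimulus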
KCNQ1 block val: human KCNQ1 channel inhibition, validation assay. shares compounds with KCNQ1 inh. KCNQ1 cell line, FluxOR thallium flux fluorescence. inhibition, % at 10 µM. actives 93% (n = 1,600). AID 588353;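 active = primary screen active, with duplicate mean exceeding buffer control mean plus 3 SD of buffer wells, cut at about 28% in these data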;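 also: 0% = buffer control ratio and 100% = XE991 inhibitor control ratio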
CHO Tl flux: counter-screen for KCNQ1 inhibitors: effect in parental CHO cells; parental CHO-K1, FluxOR thallium flux fluorescence ratio; hits give low values; zero means no signal rise above baseline; fluorescence ratio (Tl flux) at 10 µM; shares compounds with KCNQ1 inh; actives 21% (n = 1,600);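 active = mean of duplicate thallium-flux fluorescence ratios in parental host cells more than 5 SD below the buffer control mean, cut at about 0.38 in these data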;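 also: ratio is peak minus minimum fluorescence divided by baseline fluorescence; actives read low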
KCNQ1 APC inh: blocks human KCNQ1 current in automated patch clamp; shares compounds with KCNQ1 inh; AID 624120; calls only at 10 µM; actives 20% (n = 490); KCNQ1-CHO cells;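 active = KCNQ1 current drop exceeding 3 SD of negative control wells, seen in both duplicate runs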;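 also: steady state current during a 2 s step from -80 to +40 mV; negative values mean current inhibition and positive values mean potentiation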
KCNQ2 inh: selectivity of KCNQ1 inhibitors: inhibition of rat KCNQ2 channel. shares compounds with KCNQ1 inh. KCNQ2 cells, FluxOR thallium flux fluorescence. inhibition, % at 10 µM. actives 71% (n = 1,600);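 active = mean percent inhibition of the KCNQ2 thallium signal more than 5 SD above the buffer-only control wells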;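 also: KCNQ2 expressed in CHO cells; 0% = buffer control wells and 100% = XE-991 inhibitor control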
KCNQ1-KCNE1 inh: human KCNQ1/KCNE1 inhibition in KCNQ1 specificity screen; shares compounds with KCNQ1 inh; KCNQ1/KCNE1 cells, FluxOR thallium flux fluorescence; inhibition, % at 10 µM; actives 77% (n = 1,600);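 active = mean percent inhibition of duplicate wells above the buffer-only control mean plus 3 SD of those controls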;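 also: 0% = buffer only wells and 100% = XE-991 inhibitor control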
Active calls of the source: *; i = inactive; · = not tested or not shown; + = active, no number.

SMILES | Cl transport mod | hERG rescue | KCNK3 inh | KCNK9 inh | KCNQ1 inh | KCNQ1 pot | KCNQ1 block val | CHO Tl flux | KCNQ2 inh | KCNQ1-KCNE1 inh | others
Cc1csc2c(N3CCN(C(=O)NC(C)(C)C)CC3)ncnc12 | 0.342 | -4.8 | i | i | i | i | · | · | · | ·
COc1ccc(S(=O)(=O)NC(CC(=O)NCCc2ccc(OC)c(OC)c2)c2ccco2)cc1 (configuration not stated) | -0.0911 | 1.3 | i | i | i | i | · | · | · | ·
CCCCc1nc2cc(C(=O)N3CCCC(COC)C3)ccc2o1 (configuration not stated) | · | -6.1 | i | i | i | i | · | · | · | ·
O=C(Nc1ccccc1N1CCCCC1)C1CCN(S(=O)(=O)c2cccc(C(F)(F)F)c2)CC1 | · | -9.3 | i | i | 6* | i | 62.0* | 0.472 | 109.7%* | 48.0%*
O=C(CCS(=O)(=O)c1ccc(Cl)cc1)N1CCCc2ccccc21 | · | -9.1 | i | i | i | i | · | · | · | ·
CCOC(=O)[C@H]1[C@H]2COc3ccc(Br)cc3[C@@H]2N2C(=O)CN(Cc3ccccc3)C(=O)[C@@]12C | · | · | i | · | · | · | · | · | · | ·
Cc1cccc(COC(=O)CCCNC(=O)c2ccc(Cl)cc2)c1 | · | · | i | · | · | · | · | · | · | ·
Cc1cc(C)c(N2CCN(S(=O)(=O)N3CCCCCC3)CC2)c(C)c1 | 0.498 | -12.6 | i | i | 7* | i | 125.5* | 0.444 | 115.3%* | 118.0%*
Cc1nc2ccc(NS(=O)(=O)c3ccc(C)c(C)c3)cc2s1 | 0.044 | -7.1 | i | i | 7* | i | 68.5* | 0.524 | i | i
COc1cc(OC)cc(C(=O)Nc2nc(CC(=O)NCCc3ccccc3)cs2)c1 | · | -22.8 | i | i | 15* | i | 48.5* | 0.418 | 111.3%* | 103.0%*
COc1ccc(NC(=O)/C(C#N)=C/c2ccc(Br)o2)cc1 | · | -8.8 | i | i | i | i | · | · | · | ·
CCN(CC(=O)NCc1ccc(Cl)cc1)C(=O)c1cccc(S(=O)(=O)Nc2ccc(OC)cc2)c1 | · | -7.2 | i | i | i | i | · | · | · | ·
COc1ccc(C(=O)CC(=O)c2ccccc2)cc1 | · | -7.7 | i | i | i | i | · | · | · | ·
COC(=O)Cc1csc(Nc2ccccc2)n1 | -0.239 | -2.8 | i | i | i | i | · | · | · | ·
Cc1cccc(NC(=O)c2ccc(C3SCC(=O)N3CCc3ccccc3)cc2)c1 (configuration not stated) | -0.0787 | -19.8 | i | i | 7* | i | 99.0* | 0.43 | 108.7%* | 82.5%* | KCNQ1 APC inh=i
Cc1ccsc1C(=O)OCc1csc(-c2ccccc2)n1 | -0.55 | -12.0 | i | -7.79* | 7* | i | 145.5* | 0.407 | 126.7%* | + | KCNQ1 APC inh=i
CC1CN(c2nc3ccccc3nc2SCC(=O)Nc2cccc(C(F)(F)F)c2)CC(C)O1 (configuration not stated) | · | -5.1 | -14.8* | i | 10* | i | 119.5* | 0.399 | 126.0%* | 171.0%* | KCNQ1 APC inh=i
CCCc1nn(-c2ccccc2)c2c1C(c1cccs1)C(C#N)=C(N)O2 (configuration not stated) | 0.582 | -4.2 | i | i | 7* | i | 0.0 | 0.412 | i | i
Cc1cc(C)n2nc(SCC(=O)Nc3ccc(F)c(F)c3F)nc2n1 | · | · | i | · | · | · | · | · | · | ·
CCn1nc(C)c(CNC(=O)c2cc(COc3ccc(F)cc3Cl)on2)c1C | -3.53 | -23.0 | i | i | 8* | i | 39.5* | 0.547 | i | i
Cc1cc(NC(=O)CN2C(=O)NC3(CCCCC3)C2=O)ccc1N1CCCC1 | · | · | i | · | · | · | · | · | · | ·
Cc1cc(SCC(=O)c2ccc3c(c2)OCO3)nc2ccccc12 | 0.0948 | -12.6 | i | i | i | i | · | · | · | ·
CCOC(=O)C1=C(CC)OC(N)=C(C#N)C1c1cccs1 (configuration not stated) | -1.73 | -1.5 | i | i | i | i | · | · | · | ·
S=C(NCc1ccco1)Nc1ccc(Cl)c(Cl)c1 | -2.05 | -17.8 | i | i | 8* | i | 42.5* | 0.57 | i | 52.0%*
S=C(NCCc1ccc(Cl)cc1)NCc1ccccc1 | · | -13.5 | i | i | 10* | i | 63.0* | 0.495 | 74.0%* | 72.5%*
SMILES | Cl transport mod | hERG rescue | KCNK3 inh | KCNK9 inh | KCNQ1 inh | KCNQ1 pot | KCNQ1 block val | CHO Tl flux | KCNQ2 inh | KCNQ1-KCNE1 inh | others
Cc1nnc2ccc(Oc3ccc(-c4ccccc4)cc3)nn12 | -3.41 | -17.3 | i | i | 9* | i | 67.0* | 0.468 | i | i
Cn1c(CNC(=O)CNC(=O)c2ccc(F)cc2)cc(=O)n(C)c1=O | · | -0.7 | i | i | i | i | · | · | · | ·
C[C@]12CCC(O)CC1=CCC1C2CC[C@]2(C)/C(=N\NC(N)=S)CCC12 (some centres not stated) | · | -8.7 | i | i | i | i | · | · | · | ·
S=C(NCc1ccncc1)Nc1cc(Cl)cc(Cl)c1 | · | -13.9 | i | i | i | i | · | · | · | ·
CC(NS(=O)(=O)OCC(Cl)(Cl)Cl)c1ccc(C(C)(C)C)cc1 (configuration not stated) | · | -5.1 | i | i | 7* | i | 0.0 | 0.667 | i | i
COc1ccc(NC(=O)CCNS(=O)(=O)c2cc(Br)ccc2Br)cc1S(N)(=O)=O | · | -2.8 | i | i | i | i | · | · | · | ·
CCOC(=O)c1cc(C#N)c(Oc2ccccc2OC)nc1-c1ccccc1 | · | -5.6 | i | i | 7* | i | 92.5* | 0.424 | 79.7%* | 94.5%* | KCNQ1 APC inh=i
CCC(=O)c1cc(Br)ccc1OCC(=O)N1CCN(S(=O)(=O)c2ccccc2)CC1 | · | · | i | · | · | · | · | · | · | ·
Cc1cc(=O)[nH]c(SCC(=O)/C=C2\N(C)c3ccccc3C2(C)C)n1 | -0.701 | -21.9 | i | i | 11* | i | 106.5* | 0.479 | 87.7%* | 79.0%* | KCNQ1 APC inh=i
O=S(=O)(Nc1c(O)ccc2ccccc12)c1cccc2ccccc12 | · | -19.9 | i | i | 11* | i | 32.5* | 0.472 | i | 90.5%*
c1csc(-c2nnc(NC3CCCCC3)c3ccccc23)c1 | -0.0814 | -19.1 | i | i | 10* | i | 52.5* | 0.551 | 68.7%* | 51.0%*
